A selection: hits, their analogues and other compounds. The true share with any hit is near 2.3%.
TRPC6 inh: mouse TRPC6 channel inhibition; B-score at 10 µM; hit rate 1.1% among 310,000; HEK293-TRPC6, membrane potential dye, ACh-evoked depolarization; hits give low values;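 active = B-score under library mean minus 3 SD, initial fluorescence not abnormally high, positive integrated signal ratio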;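 note: B-score derived from integrated fluorescence ratio over the kinetic read; more negative B-score means stronger inhibition of depolarization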
TRPC4 PAM: allosteric potentiators of mouse TRPC4 channel. B-score at 10 µM. hit rate 0.42% among 310,000. HEK293 TRPC4beta/mu-opioid, DAMGO EC20, Fluo-4 Ca2+ flux; hits give high values;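 active = B-score of calcium response area above 5 SD of library B-scores, with initial fluorescence ratio within 5 SD of library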;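 note: B-score of integrated fluorescence ratio over time as area under calcium response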
TRPC4 block: blocks the mouse TRPC4 cation channel; Q9QUQ5; B-score at 10 µM; HEK293 TRPC4beta/mu-opioid, DAMGO-evoked Fluo4 calcium flux; hits give low values; hit rate 0.39% among 300,000;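 active = B-score over 3 SD under the library average, no early fluorescence shift, positive overall ratio signal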
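Assay system: Stable TRPC4beta/mu-opioid receptor HEK293 cells | Reagent: DAMGO in two steps, submaximal then maximal | Compound dosing: Single concentration per test compound | Signal: Fluo4 Ca2+ flux fluorescence | Evaluation: Per-well B score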
TRPC6 act: activators of mouse TRPC6 channel. Q61143. HEK293-TRPC6 membrane potential dye fluorescence; hits give high values. B-score at 10 µM. hit rate 0.13% among 310,000. AID 2550;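 active = B-score of the integrated fluorescence ratio above library mean plus 3 SD, and starting fluorescence ratio within library mean plus 5 SD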;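 note: higher score means more depolarization so channel activation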
TRPC4 agonist: activators of mouse TRPC4 channel; hit rate 0.49% among 310,000; B-score at 10 µM; HEK293 TRPC4beta/mu-opioid, Fluo4 calcium fluorescence; hits give high values;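 active = B-score above 5 SD of library B-scores, and initial fluorescence ratio not above library mean plus 5 SD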;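 note: positive B-score marks a calcium rise read as TRPC4 activation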
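Test system: HEK293 cells stably co-expressing mouse TRPC4beta and mu-opioid receptor | Schedule: Fluo4 dye loading 45 min at room temperature, 110 s recording | Measured by: Kinetic Fluo4 calcium fluorescence, 5 s baseline at 1 Hz | Evaluation: B score of integrated ratio | Controls: Buffer (low) and maximal DAMGO (high)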
TRPC4 spec 2: second selectivity test of TRPC6 inhibitors: effect on mouse TRPC4; hit rate 42% among 920; HEK293 TRPC4/MOR, membrane potential dye fluorescence; channel activated by saturating DAMGO dose; AID 2776; shares compounds with TRPC6 inh; inhibition, % at 10 µM;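 active = compounds whose fluorescence signal differed from control wells by over 3 SD, either direction, in both duplicate plates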
TRPC4 spec: tests whether TRPC6 inhibitors also affect mouse TRPC4; shares compounds with TRPC6 inh; HEK293 TRPC4/mu-opioid, membrane potential fluorescence; activity change, negative = inhibition, % at 10 µM; hit rate 61% among 920; AID 2777;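 active = rise or fall in signal beyond 3 SD of buffer-only wells in both replicate plates, either sign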;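 note: integrated kinetic ratio of fluorescence range over baseline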
HEK293 MPD ctr 2-1: parental HEK293 nonspecific activity of TRPC6 inhibitors, second screen | shares compounds with TRPC6 inh | parental HEK293 membrane potential dye fluorescence; maximal acetylcholine challenge after compound addition | hit rate 31% among 920 | signal change vs control, % at 10 µM;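 active = membrane potential signal moving either way by over 3 SD of the maximum-effect control, in both duplicate plates, meaning non-specific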
HEK293 MPD ctr-1: parental HEK293 nonspecific activity of TRPC6 inhibitors; shares compounds with TRPC6 inh; parental HEK293 membrane potential dye fluorescence; membrane potential signal change, % at 10 µM; hit rate 60% among 920; AID 2780;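 active = membrane potential signal shifting up or down by more than 3 SD of buffer-only wells, on both duplicate plates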
HEK293 MPD ctr-2: counter-screen for TRPC6 modulators: effect in parental HEK293 cells. membrane potential dye fluorescence. membrane potential signal change, % at 10 µM. shares compounds with TRPC6 inh. hit rate 51% among 2,400;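 active = membrane potential signal moves up or down beyond 5 SD from buffer-only wells, on both duplicate plates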
HEK293 MPD ctr 2-2: parental HEK293 nonspecific activity of TRPC6 modulators, second screen. hit rate 14% among 2,400. membrane potential dye fluorescence; after compound, maximal acetylcholine stimulation. shares compounds with TRPC6 inh. AID 488926. inhibition, % at 10 µM;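 active = membrane potential signal drops by more than 5 SD from the mean control signal, in both duplicate plates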;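 note: plate controls were acetylcholine ECmax control wells for no effect and buffer only wells for full effect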
TRPC4/MOR mod: mouse TRPC4 off-target activity of TRPC6 modulators | shares compounds with TRPC6 inh | HEK293 TRPC4/mu-opioid, membrane potential fluorescence | percent change from control (negative = decrease, positive = increase), % at 10 µM | hit rate 69% among 2,400 | AID 488927;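 active = membrane potential signal moved up or down beyond 5 SD of buffer control wells, in both duplicate plates, actives on both sides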;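 note: plate controls were assay buffer wells for no effect and DAMGO maximal-effect wells for full effect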
TRPC4 ctr inh 2: second selectivity test of TRPC6 modulators against mouse TRPC4. hit rate 55% among 2,400. shares compounds with TRPC6 inh. HEK293 TRPC4/mu-opioid, membrane potential dye fluorescence; stimulated with maximal-effect DAMGO. inhibition, % at 10 µM;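 active = drop in membrane potential signal beyond 5 SD of the control wells in both duplicate plates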;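 note: TRPC4 counter screen for TRPC6 hits run under conditions tuned for TRPC6 not TRPC4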
TRPC6 inh conf: mouse TRPC6 inhibitor confirmation. hit rate 43% among 3,300. inhibition, % at 10 µM. HEK293-TRPC6, membrane potential dye, ACh-evoked depolarization. shares compounds with TRPC6 inh;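 active = fluorescence ratio falls more than 5 SD below the full-stimulation control mean, in both duplicate runs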;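 note: integrated fluorescence ratio of peak minus minimum over baseline after agonist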
TRPC6 act confirm: confirmation of mouse TRPC6 activators; activation, % at 10 µM; shares compounds with TRPC6 inh; hit rate 11% among 2,800; HEK293-TRPC6 membrane potential dye fluorescence, FDSS;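 active = ratio signal rise beyond 5 SD above unstimulated control wells' mean, seen in both duplicate runs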;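 note: plate controls were buffer EC0 wells for no effect and acetylcholine ECmax response for full effect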
Numbers without * were called inactive; i = inactive; / = no result shown; + = active, no number.

SMILES	TRPC6 inh	TRPC4 PAM	TRPC4 block	TRPC6 act	TRPC4 agonist	HEK293 MPD ctr-2	HEK293 MPD ctr 2-2	TRPC4/MOR mod	TRPC4 ctr inh 2	TRPC6 inh conf	TRPC6 act confirm	others
O=C(NCCSc1ncc(-c2ccc(F)cc2)[nH]1)c1ccc2c(c1)OCO2	-5.79*	i	i	i	i	i	i	i	i	i	i
CCCCCC(=O)Nc1cc(N(C)C)nc2ccccc12	-5.41*	i	i	i	i	i	i	-10.5%*	47.5%*	i	i
COc1ccc2cc(C(=O)N/N=C/c3sc4ccccc4c3O)ccc2c1	i	i	i	72.4*	i	138.5%*	108.5%*	261.0%*	i	/	38.5%*
Oc1ccccc1-c1nc(NCCN2CCOCC2)c2ccccc2n1	-8.34*	i	i	i	i	/	/	/	/	67.7%*	i	TRPC4 spec 2=57.5%*;TRPC4 spec=-19.4%*;HEK293 MPD ctr 2-1=i;HEK293 MPD ctr-1=-327.5%*
C/C(N)=C(/C#N)C(=O)CSc1nnc(-c2ccccc2)n1C	i	i	i	i	i	/	/	/	/	/	/
Cc1cc(N2CCN(S(=O)(=O)c3ccc(Cl)c(Cl)c3)CC2)c2ccccc2n1	i	i	i	i	i	/	/	/	/	/	/
Cc1ccc(NC(=S)NCC(C)C)cc1	-7.23*	i	i	i	i	/	/	/	/	i	i	TRPC4 spec 2=i;TRPC4 spec=i;HEK293 MPD ctr 2-1=i;HEK293 MPD ctr-1=i
CCOC(=O)c1cnc2ccc(Cl)cc2c1NCCN(C)C	-6.55*	i	i	i	i	-104.5%*	i	-18.5%*	49.0%*	45.5%*	i
Nc1ccc(/C=C/C(=O)c2ccco2)cc1	-8.45*	i	i	24.6*	i	722.0%*	+	92.0%*	52.5%*	80.5%*	199.0%*
NCC12CC3CC(C1)CC(c1ccc(Cl)cc1)(C3)C2	-7.09*	i	i	i	61*	/	/	/	/	71.5%*	i	TRPC4 spec 2=31.0%*;TRPC4 spec=i;HEK293 MPD ctr 2-1=i;HEK293 MPD ctr-1=-135.5%*
Cc1nn(CC(=O)O)c(C)c1Cl	-11.5*	i	i	i	i	i	i	i	i	i	i
CN(C)CCC#CC(O)(c1ccccc1)c1ccccc1	-5.69*	i	i	i	i	i	98.0%*	7.0%*	i	83.5%*	/
CC(C)NC(=O)CCc1nc2cccnc2n1-c1ccccc1	-5.86*	i	i	i	i	i	i	i	i	i	i
Cc1ccc(SCCNC(=S)Nc2cc(C)ccc2C)cc1	i	i	i	i	i	/	/	/	/	/	/
CCc1c(C)nc(N2CCN(c3ccc(OC)cc3)CC2)[nH]c1=O	i	i	i	i	i	/	/	/	/	/	/
Nc1nonc1-n1nnc(C(=O)N/N=C/c2ccccc2Cl)c1CN1CCOCC1	i	i	i	i	i	/	/	/	/	/	/
Cc1c2c(n3c(nc4ccccc43)c1C#N)N(CCCN(C)C)CC2	-8.35*	i	i	i	i	-314.5%*	98.0%*	-56.5%*	62.5%*	68.0%*	i
COc1ccc(Nc2nc(C)c3ccccc3n2)cc1	i	i	i	i	i	/	/	/	/	/	/
COc1ccc(C(=O)/C(C#N)=N/Nc2ccc([N+](=O)[O-])cc2)cc1	-5.72*	i	i	i	i	i	i	i	i	i	i
COc1ccc(C2=NCCc3cc(OC)c(OC)cc32)cc1	i	i	i	i	i	/	/	/	/	/	/
COc1ccccc1C(=O)C1CCCN(C(=O)c2ccccc2Cl)C1 (centres undefined)	i	i	i	i	i	/	/	/	/	/	/
CC1CCN(Cc2c(C(=O)N/N=C/c3cc(Br)ccc3O)nnn2-c2nonc2N)CC1	i	i	i	i	i	/	/	/	/	/	/
Cc1cc(/C=c2\sc3nc4ccccc4n3c2=O)c(C)n1-c1ccc(C(=O)O)cc1	i	i	i	i	i	/	/	/	/	/	/
N#CC(=C=[N-])c1nc2ccccc2nc1-[n+]1cccc(NC(=O)c2cccs2)c1	i	i	i	i	i	/	/	/	/	/	/
Cc1cc(C)nc(Nc2nc(C)c3cc4c(cc3n2)OCO4)n1	-6.81*	i	i	i	i	/	/	/	/	i	i	TRPC4 spec 2=i;TRPC4 spec=9.0%*;HEK293 MPD ctr 2-1=-138.5%*;HEK293 MPD ctr-1=8.5%*
O=C(/C(=C/c1ccc(Cl)cc1)c1nc2ccccc2[nH]1)c1cccs1	-6.82*	i	i	i	i	/	/	/	/	i	i	TRPC4 spec 2=i;TRPC4 spec=i;HEK293 MPD ctr 2-1=i;HEK293 MPD ctr-1=i
COc1cccc(Nc2ccc([N+](=O)[O-])c3nonc23)c1	i	i	i	i	i	/	/	/	/	/	/

Screening results deposited in PubChem by Johns Hopkins Ion Channel Center.
